# Assay results taken from ChEMBL document CHEMBL4177764 (J Med Chem, 2018).
# The source made the active and inactive calls. The rule behind the calls is not given here.
# Columns and labels:
# [1] = test system: SU-DHL-1; assay: Antiproliferative activity against human SU-DHL1 cells after 72 hrs by CellTiter-Glo luminescent cell viability assay; format: functional, cell-based
# [2] = target: T1, ALK tyrosine kinase receptor (Homo sapiens, UniProt Q9UM73); assay: Induction of ALK degradation in human KARPAS299 cells at 250 nM after 16 hrs in presence of ALK inhibitor LDK378 by immunoblot method; format: cell-based
# Target sequence in this assay (Q9UM73 19-1620 limits assumed): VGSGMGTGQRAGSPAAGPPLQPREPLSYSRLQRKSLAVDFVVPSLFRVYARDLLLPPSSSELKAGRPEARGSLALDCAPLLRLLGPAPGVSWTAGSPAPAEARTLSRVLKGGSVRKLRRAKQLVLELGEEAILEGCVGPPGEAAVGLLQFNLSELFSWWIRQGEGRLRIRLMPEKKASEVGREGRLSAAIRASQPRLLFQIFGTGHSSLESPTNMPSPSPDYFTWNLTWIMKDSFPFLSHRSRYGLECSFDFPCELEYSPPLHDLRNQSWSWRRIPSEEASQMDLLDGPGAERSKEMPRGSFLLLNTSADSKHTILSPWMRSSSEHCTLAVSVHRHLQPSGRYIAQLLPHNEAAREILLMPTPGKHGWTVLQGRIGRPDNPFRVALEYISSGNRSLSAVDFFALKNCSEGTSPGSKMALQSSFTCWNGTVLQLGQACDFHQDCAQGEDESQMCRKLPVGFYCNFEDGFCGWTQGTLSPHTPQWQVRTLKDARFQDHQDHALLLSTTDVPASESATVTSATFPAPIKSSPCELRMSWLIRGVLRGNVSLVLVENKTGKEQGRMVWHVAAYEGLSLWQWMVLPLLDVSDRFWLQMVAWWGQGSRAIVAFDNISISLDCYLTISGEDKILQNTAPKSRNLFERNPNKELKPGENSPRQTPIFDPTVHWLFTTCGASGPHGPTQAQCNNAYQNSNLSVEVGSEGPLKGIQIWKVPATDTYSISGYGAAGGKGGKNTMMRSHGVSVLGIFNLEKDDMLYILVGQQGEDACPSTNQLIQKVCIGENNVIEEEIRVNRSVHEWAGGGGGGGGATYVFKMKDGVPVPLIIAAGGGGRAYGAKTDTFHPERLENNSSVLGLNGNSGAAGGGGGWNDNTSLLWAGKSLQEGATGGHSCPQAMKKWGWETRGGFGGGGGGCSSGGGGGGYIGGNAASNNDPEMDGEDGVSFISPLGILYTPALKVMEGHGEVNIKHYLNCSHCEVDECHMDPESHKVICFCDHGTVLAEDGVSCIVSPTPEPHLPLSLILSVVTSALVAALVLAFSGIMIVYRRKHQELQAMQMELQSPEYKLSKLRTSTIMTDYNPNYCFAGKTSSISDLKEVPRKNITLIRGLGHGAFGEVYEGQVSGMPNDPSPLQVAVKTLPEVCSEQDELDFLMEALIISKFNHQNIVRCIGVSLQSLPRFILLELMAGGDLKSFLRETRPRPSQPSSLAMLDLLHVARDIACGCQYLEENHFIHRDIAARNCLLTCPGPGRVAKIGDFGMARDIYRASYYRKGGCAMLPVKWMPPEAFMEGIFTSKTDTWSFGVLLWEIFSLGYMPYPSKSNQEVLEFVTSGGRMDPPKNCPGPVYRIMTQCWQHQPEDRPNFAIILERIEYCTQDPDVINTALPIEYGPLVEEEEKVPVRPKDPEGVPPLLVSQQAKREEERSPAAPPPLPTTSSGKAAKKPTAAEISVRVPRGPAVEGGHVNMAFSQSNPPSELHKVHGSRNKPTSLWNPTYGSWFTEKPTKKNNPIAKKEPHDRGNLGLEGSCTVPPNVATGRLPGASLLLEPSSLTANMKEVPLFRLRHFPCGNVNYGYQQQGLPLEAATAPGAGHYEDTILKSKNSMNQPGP
# [3] = target: T2, Aurora kinase A (Homo sapiens) (UniProt O14965); assay: Induction of aurora A degradation in human CHLA20 cells at 100 nM after 16 hrs in presence of […] inhibitor MLN4924 and ABCB1 inhibitor tariquidar by immunoblot method; format: cell-based
# T2 sequence (whole entry): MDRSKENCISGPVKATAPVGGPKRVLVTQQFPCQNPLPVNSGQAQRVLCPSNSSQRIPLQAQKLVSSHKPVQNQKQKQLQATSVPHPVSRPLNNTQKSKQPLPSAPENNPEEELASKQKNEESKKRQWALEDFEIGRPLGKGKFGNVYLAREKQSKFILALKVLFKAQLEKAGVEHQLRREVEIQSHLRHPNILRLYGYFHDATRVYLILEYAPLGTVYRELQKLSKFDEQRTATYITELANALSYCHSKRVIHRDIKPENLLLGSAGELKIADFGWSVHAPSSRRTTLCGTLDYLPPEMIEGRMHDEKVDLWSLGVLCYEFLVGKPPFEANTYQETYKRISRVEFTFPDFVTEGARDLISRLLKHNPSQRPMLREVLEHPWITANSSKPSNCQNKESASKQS
# Outline: (§1)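 Cells were pre-treated for 2 h with DMSO, carfilzomib, MLN4924 or pomalidomide, then treated with compound for 16 h, with immunoblot read-out. CHLA20 cells also received 125 nM tariquidar throughout.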
# [4] = species: Homo sapiens; assay: Antiproliferative activity against human CHLA20 cells after 72 hrs in presence of ABCB1 inhibitor tariquidar by CellTiter-Glo luminescent cell viability assay; format: functional, cell-based
# [5] = target: T1, ALK tyrosine kinase receptor; assay: Induction of ALK degradation in human CHLA20 cells at 100 nM after 16 hrs in presence of ALK inhibitor LDK378 and ABCB1 inhibitor tariquidar by immunoblot method; format: cell-based
# Outline: (§2)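 CHLA20 cells were kept with 125 nM tariquidar and pre-treated for 2 h with DMSO, carfilzomib, MLN4924, pomalidomide, TAE684 or LDK378. A 16 h degrader treatment followed, with immunoblot readout of ALK.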
# Target sequence in this assay (Q9UM73 19-1620 limits assumed): as the sequence (Q9UM73 19-1620 limits assumed) above
# [6] = target: Focal adhesion kinase 1 (Homo sapiens) (UniProt Q05397); assay: Induction of PTK2 degradation in human NCI-H3122 cells at 0.01 to 1 uM after 16 hrs by immunoblot method; format: cell-based
# [7] = target: T1, ALK tyrosine kinase receptor; assay: Induction of ALK degradation in human NCI-H3122 cells after 16 hrs by immunoblot method; format: cell-based
# Outline: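 H3122 and Karpas 299 cells were given a dose titration for 16 h. ALK and Aurora A were then read by immunoblot. DC50 was calculated from the titrations, two independent experiments.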
# Target sequence in this assay (Q9UM73 whole entry): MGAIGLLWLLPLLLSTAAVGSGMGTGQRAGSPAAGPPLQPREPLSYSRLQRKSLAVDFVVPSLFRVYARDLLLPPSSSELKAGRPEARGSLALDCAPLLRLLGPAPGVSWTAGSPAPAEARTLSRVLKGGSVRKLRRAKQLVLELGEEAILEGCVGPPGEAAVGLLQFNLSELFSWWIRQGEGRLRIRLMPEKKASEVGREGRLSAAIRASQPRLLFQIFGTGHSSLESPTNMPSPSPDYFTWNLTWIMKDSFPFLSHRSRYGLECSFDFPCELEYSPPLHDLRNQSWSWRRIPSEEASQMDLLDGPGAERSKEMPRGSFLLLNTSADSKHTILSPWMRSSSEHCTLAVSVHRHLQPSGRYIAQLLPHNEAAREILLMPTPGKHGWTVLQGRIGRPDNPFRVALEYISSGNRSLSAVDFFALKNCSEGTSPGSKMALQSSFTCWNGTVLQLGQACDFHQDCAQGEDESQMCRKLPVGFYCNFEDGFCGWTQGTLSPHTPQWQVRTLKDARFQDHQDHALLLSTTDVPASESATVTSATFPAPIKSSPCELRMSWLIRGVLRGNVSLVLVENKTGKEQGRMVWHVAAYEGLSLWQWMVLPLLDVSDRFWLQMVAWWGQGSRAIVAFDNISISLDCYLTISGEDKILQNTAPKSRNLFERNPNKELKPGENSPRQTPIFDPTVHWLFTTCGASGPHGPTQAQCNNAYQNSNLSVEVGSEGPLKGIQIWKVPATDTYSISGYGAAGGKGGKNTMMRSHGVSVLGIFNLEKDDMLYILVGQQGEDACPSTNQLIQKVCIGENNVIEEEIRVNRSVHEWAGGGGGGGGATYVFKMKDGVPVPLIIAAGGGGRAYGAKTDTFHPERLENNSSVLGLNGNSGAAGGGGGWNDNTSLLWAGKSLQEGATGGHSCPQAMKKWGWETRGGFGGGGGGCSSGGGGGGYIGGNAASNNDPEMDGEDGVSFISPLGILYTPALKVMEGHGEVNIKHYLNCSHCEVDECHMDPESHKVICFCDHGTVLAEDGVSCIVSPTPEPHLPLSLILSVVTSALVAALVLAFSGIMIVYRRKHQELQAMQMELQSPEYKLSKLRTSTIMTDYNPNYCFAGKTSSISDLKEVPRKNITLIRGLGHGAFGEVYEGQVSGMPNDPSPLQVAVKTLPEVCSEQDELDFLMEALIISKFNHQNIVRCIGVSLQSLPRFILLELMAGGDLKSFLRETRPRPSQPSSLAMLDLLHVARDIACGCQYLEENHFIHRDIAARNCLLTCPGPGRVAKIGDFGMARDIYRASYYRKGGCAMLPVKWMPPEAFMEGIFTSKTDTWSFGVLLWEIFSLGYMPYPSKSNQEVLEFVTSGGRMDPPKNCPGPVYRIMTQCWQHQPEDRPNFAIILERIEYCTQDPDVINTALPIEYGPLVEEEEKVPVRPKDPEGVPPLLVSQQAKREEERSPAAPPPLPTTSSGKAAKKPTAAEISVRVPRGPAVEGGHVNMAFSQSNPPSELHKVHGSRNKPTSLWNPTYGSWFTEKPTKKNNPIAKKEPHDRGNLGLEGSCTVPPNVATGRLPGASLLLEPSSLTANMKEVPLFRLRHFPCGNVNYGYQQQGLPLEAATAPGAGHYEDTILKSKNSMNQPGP
# [8] = target: T1, ALK tyrosine kinase receptor; assay: Induction of ALK degradation in human CHLA20 cells at 100 nM after 16 hrs in presence of ABCB1 shRNA by immunoblot method; format: cell-based
# Target sequence in this assay (Q9UM73 19-1620 limits assumed): as the sequence (Q9UM73 19-1620 limits assumed) above
# [9] = test system: NCI-H3122; assay: Antiproliferative activity against human NCI-H3122 cells after 72 hrs by CellTiter-Glo luminescent cell viability assay; format: functional, cell-based
# [10] = target: T1, ALK tyrosine kinase receptor; assay: Induction of ALK degradation in human Kelly cells after 16 hrs by immunoblot method; format: cell-based
# Outline: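 Kelly neuroblastoma cells (ABCB1-low) were given a 16 hr dose titration. ALK and Aurora A were then read by western blot. DC50 was determined from two independent experiments.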
# Target sequence in this assay (Q9UM73 whole entry): as the sequence (Q9UM73 whole entry) above
# [11] = target: Ribosomal protein S6 kinase alpha-1 (Homo sapiens) (UniProt Q15418); assay: Induction of RPS6KA1 degradation in human NCI-H3122 cells at 0.01 to 1 uM after 16 hrs by immunoblot method; format: cell-based
# [12] = target: T2, Aurora kinase A (Homo sapiens); assay: Induction of aurora A degradation in human NCI-H3122 cells at 250 nM after 16 hrs in presence of […] inhibitor MLN4924 by immunoblot method; format: cell-based
# [13] = target: T1, ALK tyrosine kinase receptor; assay: Induction of ALK degradation in human KARPAS299 cells at 250 nM after 16 hrs in presence of […] inhibitor MLN4924 by immunoblot method; format: cell-based
# Target sequence in this assay (Q9UM73 19-1620 limits assumed): as the sequence (Q9UM73 19-1620 limits assumed) above
# [14] = target: Ribosomal protein S6 kinase alpha-1 (Homo sapiens) (UniProt Q15418); assay: Induction of RPS6KA1 degradation in human Kelly cells at 100 nM measured over 2 to 16 hrs by immunoblot method; format: cell-based
# [15] = target: T1, ALK tyrosine kinase receptor; assay: Induction of ALK degradation in human Kelly cells at 100 nM after 8 hrs by immunoblot method; format: cell-based
# Outline: (§3)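 Kelly cells were treated with 100 nM compound for varying times and lysed at each time point. ALK levels were read by immunoblot.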
# Target sequence in this assay (Q9UM73 19-1620 limits assumed): as above
# [16] = target: T1, ALK tyrosine kinase receptor; assay: Induction of ALK degradation in human CHLA20 cells at 100 nM after 4 hrs in presence of ABCB1 inhibitor tariquidar by immunoblot method; format: cell-based
# Outline: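 CHLA20 cells were co-treated with 125 nM tariquidar, then treated with 100 nM compound over a time course. ALK was read by immunoblot.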
# Target sequence in this assay (Q9UM73 19-1620 limits assumed): as above
# [17] = target: T1, ALK tyrosine kinase receptor; assay: Induction of ALK degradation in human Kelly cells at 100 nM after 4 hrs by immunoblot method; format: cell-based; outline: as §3
# [18] = target: Tyrosine-protein kinase Fer (Homo sapiens) (UniProt P16591); assay: Induction of FER degradation in human NCI-H3122 cells at 0.01 to 1 uM after 16 hrs by immunoblot method; format: cell-based
# [19] = target: T1, ALK tyrosine kinase receptor; assay: Induction of ALK degradation in human CHLA20 cells at 100 nM after 16 hrs in presence of pomalidomide and ABCB1 inhibitor tariquidar by immunoblot method; format: cell-based; outline: as §2
# [20] = target: Ribosomal protein S6 kinase alpha-1 (Homo sapiens) (UniProt Q15418); assay: Induction of RPS6KA1 degradation in human NCI-H3122 cells at 250 nM measured over 2 to 16 hrs by immunoblot method; format: cell-based
# [21] = target: T1, ALK tyrosine kinase receptor; assay: Induction of ALK degradation in human KARPAS299 cells at 250 nM after 8 hrs by immunoblot method; format: cell-based
# [22] = target: T2, Aurora kinase A (Homo sapiens); assay: Induction of aurora A degradation in human CHLA20 cells at 100 nM after 16 hrs in presence of proteasome inhibitor carfilzomib and ABCB1 inhibitor tariquidar by immunoblot method; format: cell-based; outline: as §1
# [23] = target: Ribosomal protein S6 kinase alpha-1 (Homo sapiens) (UniProt Q15418); assay: Induction of RPS6KA1 degradation in human Kelly cells at 10 to 160 nM after 16 hrs by immunoblot method; format: cell-based
# [24] = target: T1, ALK tyrosine kinase receptor; assay: Induction of ALK degradation in human KARPAS299 cells at 250 nM after 16 hrs in presence of proteasome inhibitor carfilzomib by immunoblot method; format: cell-based
# [25] = target: T1, ALK tyrosine kinase receptor; assay: Induction of ALK degradation in human KARPAS299 cells at 250 nM after 16 hrs in presence of pomalidomide by immunoblot method; format: cell-based
# [26] = target: Focal adhesion kinase 1 (Homo sapiens) (UniProt Q05397); assay: Induction of PTK2 degradation in human NCI-H3122 cells at 250 nM measured over 2 to 16 hrs by immunoblot method; format: cell-based
# [27] = target: T1, ALK tyrosine kinase receptor; assay: Induction of ALK degradation in human KARPAS299 cells at 250 nM after 16 hrs in presence of ALK inhibitor TAE684 by immunoblot method; format: cell-based
# [28] = target: Focal adhesion kinase 1 (Homo sapiens) (UniProt Q05397); assay: Induction of PTK2 degradation in human Kelly cells at 10 to 160 nM after 16 hrs by immunoblot method; format: cell-based
# [29] = target: T2, Aurora kinase A (Homo sapiens); assay: Induction of aurora A degradation in human KARPAS299 cells at 250 nM after 16 hrs in presence of […] inhibitor MLN4924 by immunoblot method; format: cell-based
# [30] = target: T1, ALK tyrosine kinase receptor; assay: Induction of ALK degradation in human NCI-H3122 cells at 250 nM after 16 hrs in presence of proteasome inhibitor carfilzomib by immunoblot method; format: cell-based
# Chain of Ribosomal protein S6 kinase alpha-1 (Homo sapiens) (Q15418 whole entry): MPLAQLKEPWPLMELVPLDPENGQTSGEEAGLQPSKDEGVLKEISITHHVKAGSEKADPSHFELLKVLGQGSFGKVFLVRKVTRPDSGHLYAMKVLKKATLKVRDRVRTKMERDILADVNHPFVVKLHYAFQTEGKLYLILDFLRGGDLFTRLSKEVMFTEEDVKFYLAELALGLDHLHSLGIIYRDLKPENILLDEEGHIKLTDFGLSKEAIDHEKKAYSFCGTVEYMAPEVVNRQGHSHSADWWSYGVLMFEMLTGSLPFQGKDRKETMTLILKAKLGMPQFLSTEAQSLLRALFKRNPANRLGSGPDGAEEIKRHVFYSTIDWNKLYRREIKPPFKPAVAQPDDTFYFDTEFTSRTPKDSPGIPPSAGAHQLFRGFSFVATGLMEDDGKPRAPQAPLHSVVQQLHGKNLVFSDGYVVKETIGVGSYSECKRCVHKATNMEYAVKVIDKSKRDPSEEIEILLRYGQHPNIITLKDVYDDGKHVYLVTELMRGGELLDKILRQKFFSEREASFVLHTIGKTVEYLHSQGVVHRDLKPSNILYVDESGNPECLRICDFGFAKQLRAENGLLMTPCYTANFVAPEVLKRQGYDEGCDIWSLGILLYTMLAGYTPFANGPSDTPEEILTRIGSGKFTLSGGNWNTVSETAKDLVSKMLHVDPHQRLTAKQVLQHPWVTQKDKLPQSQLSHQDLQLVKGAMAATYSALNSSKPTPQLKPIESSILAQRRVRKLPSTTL
# Chain of Tyrosine-protein kinase Fer (Homo sapiens) (P16591 whole entry, looked up): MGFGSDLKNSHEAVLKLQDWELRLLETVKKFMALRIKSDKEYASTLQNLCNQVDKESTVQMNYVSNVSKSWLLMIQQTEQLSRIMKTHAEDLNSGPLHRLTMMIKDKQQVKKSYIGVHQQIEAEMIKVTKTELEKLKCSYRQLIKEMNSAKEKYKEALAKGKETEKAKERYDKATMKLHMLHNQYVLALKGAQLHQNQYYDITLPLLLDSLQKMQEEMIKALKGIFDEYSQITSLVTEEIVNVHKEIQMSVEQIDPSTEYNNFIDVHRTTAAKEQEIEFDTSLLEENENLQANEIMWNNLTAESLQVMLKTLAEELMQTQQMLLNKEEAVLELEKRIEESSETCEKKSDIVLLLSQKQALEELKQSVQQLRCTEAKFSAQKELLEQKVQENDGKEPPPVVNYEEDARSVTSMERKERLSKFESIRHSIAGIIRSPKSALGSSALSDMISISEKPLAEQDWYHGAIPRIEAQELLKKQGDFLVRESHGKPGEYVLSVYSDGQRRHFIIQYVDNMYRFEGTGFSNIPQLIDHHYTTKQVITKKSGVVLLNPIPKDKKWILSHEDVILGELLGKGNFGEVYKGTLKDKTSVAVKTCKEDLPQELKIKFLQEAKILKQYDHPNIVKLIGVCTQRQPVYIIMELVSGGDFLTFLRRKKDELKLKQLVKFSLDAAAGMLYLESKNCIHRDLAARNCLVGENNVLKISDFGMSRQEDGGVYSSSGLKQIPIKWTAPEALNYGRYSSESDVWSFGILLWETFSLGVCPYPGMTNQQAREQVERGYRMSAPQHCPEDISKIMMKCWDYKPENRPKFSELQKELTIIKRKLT
SMILES,Activity [1],Activity [2],Activity [3],Activity [4],Activity [5],Activity [6],DC50 [7] [nM],Activity [8],Activity [9],DC50 [10] [nM],Activity [11],Activity [12],Activity [13],Activity [14],Activity [15],Activity [16],Activity [17],Activity [18],Activity [19],Activity [20],also measured
Cc1cc(Nc2ncc(Cl)c(Nc3ccccc3S(=O)(=O)C(C)C)n2)c(OC(C)C)cc1C1CCN(CCOCCOCCNC(=O)CNc2cccc3c2C(=O)N(C2CCC(=O)NC2=O)C3=O)CC1 (stereo not given),Active,inactive,inactive,Active,inactive,Active,10,Active,Active,50,Active,inactive,inactive,Active,Active,Active,inactive,Active,inactive,Active,Activity [21]: Active; Activity [22]: inactive; Activity [23]: Active; Activity [24]: inactive; Activity [25]: inactive; Activity [26]: Active; Activity [27]: inactive; Activity [28]: Active; Activity [29]: inactive; Activity [30]: inactive
COc1cc(N2CCN(CCOCCOCCNC(=O)CNc3cccc4c3C(=O)N(C3CCC(=O)NC3=O)C4=O)CC2)ccc1Nc1ncc(Cl)c(Nc2ccccc2S(=O)(=O)C(C)C)n1 (stereo not given),Active,inactive,inactive,Active,inactive,Active,10,Active,Active,50,Active,inactive,inactive,Active,Active,Active,inactive,Active,inactive,Active,Activity [21]: Active; Activity [22]: inactive; Activity [23]: Active; Activity [24]: inactive; Activity [25]: inactive; Activity [26]: Active; Activity [27]: inactive; Activity [28]: Active; Activity [29]: inactive; Activity [30]: inactive
